Compound activity (PubChem)
MEKK3 PB1 HTS – modulators (inhibitors or enhancers) of MEK5 binding to human MEKK3 PB1 domain; Q99759; hit rate 1.4% among 290,000; AID 1529; bead-based flow cytometry, Alexa488-MEK5 binding to MEKK3; actives lie on both sides; 0 = blocked by unlabeled MEK5, 100 = vehicle; binding response (% of control), % at 10 µM;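 active means binding response more than 3 SD above or below the average of its plate-row segment, actives on both sides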;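 further: Alexa488 bead fluorescence after subtracting the streptavidin-only scavenger bead signal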
MEKK2 WT-MEK5 – raises or lowers MEK5 binding to wildtype human MEKK2 PB1 domain; Q9Y2U5; bead flow cytometry, Alexa488-MEK5 binding to MEKK2 WT; actives lie on both sides; binding response (% of control), % at 10 µM; hit rate 1.1% among 290,000; in the data active means binding response below about 67% or above about 130%
MEKK2mut PB1 HTS – signal of MEK5 binding to mutant human MEKK2 PB1 domain | bead flow cytometry, Alexa488-MEK5 binding to MEKK2 mutant | AID 1530 | percent response, % at 10 µM | hit rate 0.35% among 290,000; in the data active means percent response above about 24%, passing the limit was not always enough
PREPL inh – inhibits the human prolyl oligopeptidase-like enzyme. hit rate 0.68% among 320,000. recombinant PREPL, fluorescence polarization activity-based probe. inhibition, % at 5.96 µM. Q4J6C6. AID 2751; in the data active means inhibition above about 43%
Apaf-1 inh – inhibitors of human Apaf-1 apoptosome; O14727; reconstituted apoptosome caspase-3 activity, DEVD-Rh110 fluorescence; inhibition, % at 20 µM; hit rate 0.71% among 330,000; AID 489030; active means inhibition of at least 40% at 20 µM
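Assay system – apoptosome proteins · Medium – Hepes buffer, pH 7.5 · Also added – cytochrome c with DEVD-Rh110 · Timing – 30 min compound preincubation, 50 min activation, room temperature · Detection – Rh110 fluorescence, excitation 480 nm, emission 540 nm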
UBC13 inh – inhibitors of human UBC13 polyubiquitin chain formation. AID 485273. TR-FRET. inhibition, % at 20 µM. hit rate 0.47% among 330,000; in the data active means inhibition above about 45%, passing the limit was not always enough
Target sequence (P61088 whole entry, looked up): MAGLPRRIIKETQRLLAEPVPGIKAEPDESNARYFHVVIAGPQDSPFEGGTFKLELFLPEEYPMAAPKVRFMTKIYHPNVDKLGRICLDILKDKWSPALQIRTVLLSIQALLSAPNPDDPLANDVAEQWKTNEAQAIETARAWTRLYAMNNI
Numbers stand for hits; – = inactive; · = no result shown; [ ] = dose if it differs, or a comment. Hits are enriched below; roughly 3.1% of the tested compounds scored in any of these assays.

SMILES	MEKK3 PB1 HTS	MEKK2 WT-MEK5	MEKK2mut PB1 HTS	PREPL inh	Apaf-1 inh	UBC13 inh
CCc1ccc(S(=O)(=O)NCc2csc(C)n2)cc1	–	–	–	·	–	–
O=C1c2ccccc2C(=O)C1(O)O	·	·	·	–	68	–
Cc1c(Cl)cccc1NC(=S)NC1CCN(Cc2ccccc2)CC1	–	–	–	–	–	–
Cc1ccc(C2(c3ccccc3)NC(=O)N(CC(=O)NC3CCCCC3)C2=O)cc1C (centres undefined)	·	·	·	·	–	–
CCc1ccc(-n2c(=S)sc3c(=O)n(-c4ccccc4C)c(SCC(=O)O)nc32)cc1	–	–	–	–	–	–
CC(=O)N1CC(C)Sc2ccc(S(=O)(=O)NC(C)c3ccccc3)cc21 (centres undefined)	80.0[inhibitor]	64.0[inhibitor]	–	–	–	–
CC[n+]1c(/C=C/c2ccc(N(C)C)cc2)ccc2ccccc21	–	4.0	–	–	·	·
O=C1C(Cl)=C(NC(=O)c2ccccc2)C(=O)C(Cl)=C1NC(=O)c1ccccc1	–	–	–	–	56.4	–
Cc1ccc(-c2csc3ncnc(SCC(=O)NCC4CCCO4)c23)cc1 (centres undefined)	·	·	·	–	–	–
O=C(CCNC(=O)c1ccc(Cl)cc1)Nc1ccc(S(=O)(=O)N2CCCCC2)cc1	·	·	·	–	–	–
O=C(Nc1ccc(Nc2ccncc2)cc1)c1ccc(Nc2ccnc3ccc([N+](=O)[O-])cc23)cc1	61.0[inhibitor]	72.0[inhibitor]	–	·	·	·
CCn1c2ccccc2c2cc(NC(=O)c3ccc(=O)oc3)ccc21	–	–	–	70.7	–	–
CN(C)CCCN(C(=O)c1ccc(C(=O)c2ccccc2)cc1)c1nc2ccc(F)cc2s1	–	174.0	–	–	–	–
CC(C)Cc1ccc(CN2CCCC(NC(=O)CCN3CCCO3)C2)cc1 (centres undefined)	–	134.0	–	–	–	–
CC(=O)Nc1ccc(OCC(O)Cn2c3ccccc3c3ccccc32)c(C)c1 (centres undefined)	–	–	–	45.0	–	–
Cc1cccc(NC(=O)CSc2nsc(SCC(=O)Nc3cccc(C)c3)c2C#N)c1	–	29.0	–	–	–	–
Nc1cc2nc3ccccc3oc-2cc1=O	–	–	–	–	47.8	–
Cn1cc(/C=N\NC(=O)C2COc3ccccc3O2)c2ccccc21 (centres undefined)	–	–	–	–	–	–
O=c1c2c(-c3cccs3)csc2ncn1-c1ccccc1	–	15	–	–	–	–
Cc1cc(CN2CCCC(N3CCc4ccccc4C3)C2)cc(C)c1O (centres undefined)	–	–	–	–	–	–
COc1cc(OC)cc(C(=O)NNC(=O)CCNC(=O)c2ccc(Br)cc2)c1	·	·	·	–	–	–
CNc1nn(-c2cccc(Cl)c2)nc1N	–	-1.0	–	–	–	–
Cc1ccccc1C(=O)NNc1ncnc2c1cnn2C	–	–	–	–	–	–
NC(N)=Nc1cc2ccccc2c2ccccc12	–	–	–	–	76.8	–
Cc1ccc(N=Nc2c(N)nn(-c3ccccc3)c2N)cc1	–	–	–	62.3	–	–
SMILES	MEKK3 PB1 HTS	MEKK2 WT-MEK5	MEKK2mut PB1 HTS	PREPL inh	Apaf-1 inh	UBC13 inh
O=S(=O)(c1ccccc1)c1nnn2c1nc(NC1CCN(Cc3ccccc3)CC1)c1cc(Cl)ccc12	–	138.0	33.0	–	–	–
S=C(Nc1cc(Cl)cc(Cl)c1)NC1CCN(Cc2ccccc2)CC1	–	135.0	–	·	–	–
COc1ccc(-c2ccc(CNCc3ccccn3)o2)cc1Cl	–	–	–	51	·	·
CC(C)CC(=O)NC(=S)Nc1nc(-c2ccccc2)cs1	–	–	–	–	·	·
NC(=O)CNC(=O)C1CCN(S(=O)(=O)c2ccc(-n3cnnn3)cc2)CC1	–	–	–	–	–	–
COc1ccc(CN2C(=O)Cc3c2nc(N)c2c(N)nc(N4CCCCC4)c(C#N)c32)cc1	–	–	–	–	51	–
COc1ccc(-n2c(SCC(=O)Nc3ccc(C(=O)O)cc3)nnc2-c2ccccc2)cc1OC	–	–	–	–	–	–
Cc1ccc2c(c1)C1CCCC3C1N2CC(=O)N3Cc1ccccc1 (centres undefined)	–	18.0	–	–	–	–
Cc1ccccc1Nc1nc(N)c2ccccc2n1	161	173	–	–	–	–
